Measured values from ChEMBL document CHEMBL2176883, “Aminopiperidine sulfonamide Cav2.2 channel inhibitors for the treatment of chronic pain” (J Med Chem, 2012).

Legend:
[1] = tested on: Liver microsomes; experiment: Drug metabolism in human liver microsomes assessed as assessed as 3-trifluoromethylbenzenesulfonamide level level; type: ADME, Microsome
[2] = target: T1, Voltage-dependent N-type calcium channel subunit alpha-1B (Homo sapiens, UniProt Q00975); experiment: Inhibition of human Cav2.2 expressed CBK cells assessed as inhibition of channel current at 3 uM at holding membrane potential -40 mV by conventional patch clamp electrophysiology assay
Procedure, shortened: (§1)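 Cav2.2 current block was measured at a depolarized (−40 mV) or hyperpolarized (−90 mV) potential. At −40 mV, n = 2, 3, 4 and 1 at 0.3, 1, 3 and 10 μM. At −90 mV, n = 4 and 6 at 3 and 10 μM. Values are mean ± SEM.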

[3] = tested on: Rattus norvegicus; experiment: Dose normalized AUC in rat at 3 mg/kg, po and 1 mg/kg, iv; type: ADME, organism-based; details: in vivo
Procedure, shortened: (§2)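 Rat pharmacokinetics from iv and po arms: 0.6 mg/kg iv with 1.8 mg/kg po, or 1 mg/kg iv with 3 mg/kg po. AUC was normalized to po dose (μM·h·kg/mg). Clearance (mL/min/kg) and half-life come from the iv arm, and F% is oral bioavailability.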

[4] = Plasma concentration in vagotomized dog at 10 mg/kg, iv after 90 mins; type: ADME, organism-based, Canis lupus familiaris; parameters: dose 10 mg/kg, route intravenous
Procedure, shortened: (§3)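 Anesthetized, vagotomized dogs; intravenous infusion in sequential rising doses of 1, 3 and 10 mg/kg (cumulative); plasma exposure sampled at indicated time points, n = 3.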

[5] = tested on: Mus musculus; experiment: Antinociceptive activity in Cav2.2 deficient mouse SNL neuropathic pain model assessed as reversal of mechanical allodynia at 30 mg/kg, po after 2 hrs; type: functional
Procedure, shortened: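 Cav2.2+/+ and Cav2.2−/− mice underwent spinal nerve ligation, then got a single 30 mg/kg oral dose. Mechanical allodynia was scored 2 h postdose.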

[6] = target: T2, Cav1.2 (Homo sapiens, UniProt Q13936); experiment: Inhibition of Cav1.2 assessed as inhibition of calcium flux at 3 uM by cell based FLIPR assay
Procedure, shortened: (§4)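 Cav1.2 counterscreen using a related calcium-influx FLIPR assay, run as % inhibition at single concentrations or as a titration.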

[7] = Plasma clearance in rat at 3 mg/kg, po and 1 mg/kg, iv; type: ADME, organism-based; procedure, shortened: as §2
[8] = Tmax in rat at 3 mg/kg; type: ADME, organism-based; parameters: dose 3 mg/kg; details: in vivo
Procedure, shortened: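 Rat pharmacokinetics: 3 mg/kg po arm alongside 1 mg/kg iv; tmax from oral arm, half-life from iv dosing.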

[9] = target: Cytochrome P450 3A4 (Homo sapiens, UniProt P08684); experiment: Inhibition of CYP3A4; type: ADME
[10] = target: T1, Voltage-dependent N-type calcium channel subunit alpha-1B; experiment: Inhibition of human Cav2.2 expressed CBK cells assessed as inhibition of channel current at 10 uM at holding membrane potential -90 mV by conventional patch clamp electrophysiology assay; procedure, shortened: as §1
[11] = Plasma concentration in vagotomized dog at 3 mg/kg, iv after 60 mins; type: ADME, organism-based, Canis lupus familiaris; parameters: dose 3 mg/kg, route intravenous; procedure, shortened: as §3
[12] = tested on: Mus musculus; experiment: Antinociceptive activity in Cav2.2 expressing wild type mouse assessed as reversal of complete Freund's adjuvant-induced pain at 30 mg/kg, po after 2 hrs; type: functional
[13] = Plasma concentration in rat complete Freund's adjuvant-induced pain model at 10 mg/kg, po after 3 hrs; type: ADME, organism-based; parameters: dose 10 mg/kg, route oral
Procedure, shortened: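 Separate CFA-treated rats given single oral 10 mg/kg dose; plasma exposure measured 3 h after dosing.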

[14] = Drug metabolism in Sprague-Dawley rat assessed as parent compound level in blood at 10 mg/kg, po after 8 hrs; type: ADME, organism-based; parameters: dose 10 mg/kg, route oral; details: read-out: Drug metabolism
Procedure, shortened: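 Male Sprague-Dawley rats were given a 10 mg/kg oral dose. Parent and metabolite concentrations were measured in whole blood and brain over time, including 8 h postdose.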

[15] = Plasma concentration rat at 100 mg/kg, po after 3 hrs; type: ADME, organism-based; parameters: dose 100 mg/kg, route oral
Procedure, shortened: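 Rat rota-rod motor coordination study; single 100 mg/kg oral dose; plasma and brain exposure determined 3 h postdose.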

[16] = target: T3, PXR (Homo sapiens, UniProt O75469); experiment: Activation of PXR at 10 uM relative to control; details: read-out: max activation
T3 sequence (O75469 whole entry): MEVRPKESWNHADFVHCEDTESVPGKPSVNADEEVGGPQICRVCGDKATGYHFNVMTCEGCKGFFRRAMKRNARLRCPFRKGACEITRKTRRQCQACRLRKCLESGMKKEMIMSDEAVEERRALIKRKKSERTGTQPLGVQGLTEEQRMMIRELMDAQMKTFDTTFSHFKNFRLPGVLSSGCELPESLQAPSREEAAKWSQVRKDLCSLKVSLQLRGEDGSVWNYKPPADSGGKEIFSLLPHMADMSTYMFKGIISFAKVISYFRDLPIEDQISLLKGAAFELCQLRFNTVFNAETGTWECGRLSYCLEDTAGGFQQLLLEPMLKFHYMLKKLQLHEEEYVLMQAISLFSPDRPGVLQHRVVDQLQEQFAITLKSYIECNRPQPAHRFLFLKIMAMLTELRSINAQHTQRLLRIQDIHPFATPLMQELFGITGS

[17] = tested on: Rattus norvegicus; experiment: Antinociceptive activity in rat assessed as reversal of complete Freund's adjuvant-induced pain at 10 mg/kg, po after 3 hrs; type: functional
Procedure, shortened: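 Rats had complete Freund's adjuvant-induced inflammatory pain and got oral dosing. Allodynia was read at 1 and 3 h postdose. Percent reversal per rat = (postdose − predose)/(preinjury − predose). Groups had at least six animals, reported as mean + SEM.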

[18] = Plasma concentration in rat complete Freund's adjuvant-induced pain model at 30 mg/kg, po after 3 hrs; type: ADME, organism-based; parameters: dose 30 mg/kg, route oral
Procedure, shortened: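 Satellite rats in CFA inflammatory pain study, 30 mg/kg po; plasma exposure (μM) at 3 h, n = 2, standard deviation.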

[19] = Fraction unbound in rat plasma; type: ADME, cell-free
[20] = tested on: Rattus norvegicus; experiment: Antinociceptive activity in rat assessed as reversal of complete Freund's adjuvant-induced pain at 30 mg/kg, po after 1 hr; type: functional
Procedure, shortened: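 In the rat CFA inflammatory pain model, compound was given orally at 30 mg/kg and allodynia was read at 1 and 3 h postdose. Average % reversal = (postdose − predose)/(preinjury − predose) for each rat, n = 6. Plasma exposure at 3 h was measured in satellite rats (n = 2).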

[21] = Plasma concentration in rat SNL neuropathic pain model at 10 mg/kg, po after 3 hrs; type: ADME, organism-based; parameters: dose 10 mg/kg, route oral
Procedure, shortened: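 Rats with spinal nerve ligation; separate SNL-treated rats given single oral 10 mg/kg dose; plasma exposure measured 3 h postdose.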

[22] = target: T2, Cav1.2; experiment: Inhibition of Cav1.2 assessed as inhibition of calcium flux at 1 uM by cell based FLIPR assay; procedure, shortened: as §4
[23] = tested on: Rattus norvegicus; experiment: Analgesic activity in po dosed rat SNL neuropathic pain model assessed as reversal of mechanical allodynia after 1 to 24 hrs; type: functional, organism-based
[24] = tested on: Canis familiaris; experiment: Cardiotoxicity in vagotomized dog assessed as QRS interval at 1 to 10 mg/kg, iv up to 90 mins; type: toxicity, organism-based, Canis lupus familiaris; parameters: dose 1-10 mg/kg, route intravenous; details: in vivo, 1.5 h
Procedure, shortened: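 Anesthetized, vagotomized dogs received an intravenous infusion in sequential rising cumulative doses of 1, 3 and 10 mg/kg. MAP, HR, QRS, PR and QTc were monitored, with plasma exposure sampled at the indicated time points (n = 3).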

T1 sequence (Q00975 whole entry, looked up): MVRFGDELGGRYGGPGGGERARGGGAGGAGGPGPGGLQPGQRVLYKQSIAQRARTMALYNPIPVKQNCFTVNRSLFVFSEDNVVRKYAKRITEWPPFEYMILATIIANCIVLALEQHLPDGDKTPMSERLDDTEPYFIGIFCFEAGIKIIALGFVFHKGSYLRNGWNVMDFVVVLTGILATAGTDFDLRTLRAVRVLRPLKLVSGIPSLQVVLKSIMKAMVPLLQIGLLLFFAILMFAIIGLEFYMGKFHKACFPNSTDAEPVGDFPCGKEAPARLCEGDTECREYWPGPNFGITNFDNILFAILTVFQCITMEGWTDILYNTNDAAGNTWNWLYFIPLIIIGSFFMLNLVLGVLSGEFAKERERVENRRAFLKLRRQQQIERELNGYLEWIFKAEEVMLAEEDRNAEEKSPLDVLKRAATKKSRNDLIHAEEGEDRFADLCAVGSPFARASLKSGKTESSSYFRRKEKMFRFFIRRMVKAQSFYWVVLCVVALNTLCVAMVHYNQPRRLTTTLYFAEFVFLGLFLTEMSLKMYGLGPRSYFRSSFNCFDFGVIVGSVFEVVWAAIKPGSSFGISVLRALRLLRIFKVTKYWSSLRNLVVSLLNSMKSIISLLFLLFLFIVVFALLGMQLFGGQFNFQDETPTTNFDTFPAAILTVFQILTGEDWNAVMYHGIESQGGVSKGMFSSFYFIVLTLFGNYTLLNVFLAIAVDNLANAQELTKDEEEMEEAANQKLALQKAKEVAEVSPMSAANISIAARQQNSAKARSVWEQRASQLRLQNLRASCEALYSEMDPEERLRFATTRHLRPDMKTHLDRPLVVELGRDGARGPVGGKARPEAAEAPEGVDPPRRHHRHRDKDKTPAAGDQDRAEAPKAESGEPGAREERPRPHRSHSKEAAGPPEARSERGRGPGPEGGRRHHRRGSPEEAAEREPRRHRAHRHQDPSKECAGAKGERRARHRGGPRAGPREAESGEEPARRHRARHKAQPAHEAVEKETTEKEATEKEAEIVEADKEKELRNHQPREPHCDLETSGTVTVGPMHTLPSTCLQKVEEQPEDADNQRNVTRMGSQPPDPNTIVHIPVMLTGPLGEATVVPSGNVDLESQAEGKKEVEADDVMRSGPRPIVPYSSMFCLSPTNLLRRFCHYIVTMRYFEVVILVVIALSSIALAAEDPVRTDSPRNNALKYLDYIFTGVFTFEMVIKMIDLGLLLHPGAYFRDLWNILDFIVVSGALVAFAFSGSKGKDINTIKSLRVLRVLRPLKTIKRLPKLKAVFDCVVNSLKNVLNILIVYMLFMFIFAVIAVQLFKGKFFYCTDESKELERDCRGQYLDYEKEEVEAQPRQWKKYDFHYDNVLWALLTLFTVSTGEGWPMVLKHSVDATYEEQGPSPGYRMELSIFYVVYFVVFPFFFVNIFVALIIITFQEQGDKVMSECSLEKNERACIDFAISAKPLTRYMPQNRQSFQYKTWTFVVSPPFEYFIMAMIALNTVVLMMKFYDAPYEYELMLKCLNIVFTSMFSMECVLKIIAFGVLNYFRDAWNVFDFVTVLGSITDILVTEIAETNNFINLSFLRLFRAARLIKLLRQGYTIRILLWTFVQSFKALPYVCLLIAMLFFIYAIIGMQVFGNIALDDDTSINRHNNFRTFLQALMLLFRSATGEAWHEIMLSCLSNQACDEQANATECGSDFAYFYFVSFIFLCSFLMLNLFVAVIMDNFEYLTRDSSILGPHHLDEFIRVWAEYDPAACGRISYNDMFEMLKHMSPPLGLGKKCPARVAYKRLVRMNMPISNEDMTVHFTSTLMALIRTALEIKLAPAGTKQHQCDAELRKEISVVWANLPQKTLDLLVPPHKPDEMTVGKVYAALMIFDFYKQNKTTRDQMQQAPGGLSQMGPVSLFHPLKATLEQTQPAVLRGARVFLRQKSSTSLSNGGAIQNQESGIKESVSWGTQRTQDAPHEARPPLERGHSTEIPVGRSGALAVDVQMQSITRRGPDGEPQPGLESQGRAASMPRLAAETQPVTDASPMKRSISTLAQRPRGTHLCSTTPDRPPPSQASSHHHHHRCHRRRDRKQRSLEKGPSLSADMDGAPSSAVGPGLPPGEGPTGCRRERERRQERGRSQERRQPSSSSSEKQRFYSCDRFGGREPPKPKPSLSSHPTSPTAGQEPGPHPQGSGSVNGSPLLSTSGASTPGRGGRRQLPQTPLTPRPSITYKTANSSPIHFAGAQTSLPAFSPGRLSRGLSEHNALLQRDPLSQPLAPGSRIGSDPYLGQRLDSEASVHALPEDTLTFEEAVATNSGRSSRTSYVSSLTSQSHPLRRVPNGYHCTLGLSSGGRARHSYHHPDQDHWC
T2 sequence (Q13936 whole entry): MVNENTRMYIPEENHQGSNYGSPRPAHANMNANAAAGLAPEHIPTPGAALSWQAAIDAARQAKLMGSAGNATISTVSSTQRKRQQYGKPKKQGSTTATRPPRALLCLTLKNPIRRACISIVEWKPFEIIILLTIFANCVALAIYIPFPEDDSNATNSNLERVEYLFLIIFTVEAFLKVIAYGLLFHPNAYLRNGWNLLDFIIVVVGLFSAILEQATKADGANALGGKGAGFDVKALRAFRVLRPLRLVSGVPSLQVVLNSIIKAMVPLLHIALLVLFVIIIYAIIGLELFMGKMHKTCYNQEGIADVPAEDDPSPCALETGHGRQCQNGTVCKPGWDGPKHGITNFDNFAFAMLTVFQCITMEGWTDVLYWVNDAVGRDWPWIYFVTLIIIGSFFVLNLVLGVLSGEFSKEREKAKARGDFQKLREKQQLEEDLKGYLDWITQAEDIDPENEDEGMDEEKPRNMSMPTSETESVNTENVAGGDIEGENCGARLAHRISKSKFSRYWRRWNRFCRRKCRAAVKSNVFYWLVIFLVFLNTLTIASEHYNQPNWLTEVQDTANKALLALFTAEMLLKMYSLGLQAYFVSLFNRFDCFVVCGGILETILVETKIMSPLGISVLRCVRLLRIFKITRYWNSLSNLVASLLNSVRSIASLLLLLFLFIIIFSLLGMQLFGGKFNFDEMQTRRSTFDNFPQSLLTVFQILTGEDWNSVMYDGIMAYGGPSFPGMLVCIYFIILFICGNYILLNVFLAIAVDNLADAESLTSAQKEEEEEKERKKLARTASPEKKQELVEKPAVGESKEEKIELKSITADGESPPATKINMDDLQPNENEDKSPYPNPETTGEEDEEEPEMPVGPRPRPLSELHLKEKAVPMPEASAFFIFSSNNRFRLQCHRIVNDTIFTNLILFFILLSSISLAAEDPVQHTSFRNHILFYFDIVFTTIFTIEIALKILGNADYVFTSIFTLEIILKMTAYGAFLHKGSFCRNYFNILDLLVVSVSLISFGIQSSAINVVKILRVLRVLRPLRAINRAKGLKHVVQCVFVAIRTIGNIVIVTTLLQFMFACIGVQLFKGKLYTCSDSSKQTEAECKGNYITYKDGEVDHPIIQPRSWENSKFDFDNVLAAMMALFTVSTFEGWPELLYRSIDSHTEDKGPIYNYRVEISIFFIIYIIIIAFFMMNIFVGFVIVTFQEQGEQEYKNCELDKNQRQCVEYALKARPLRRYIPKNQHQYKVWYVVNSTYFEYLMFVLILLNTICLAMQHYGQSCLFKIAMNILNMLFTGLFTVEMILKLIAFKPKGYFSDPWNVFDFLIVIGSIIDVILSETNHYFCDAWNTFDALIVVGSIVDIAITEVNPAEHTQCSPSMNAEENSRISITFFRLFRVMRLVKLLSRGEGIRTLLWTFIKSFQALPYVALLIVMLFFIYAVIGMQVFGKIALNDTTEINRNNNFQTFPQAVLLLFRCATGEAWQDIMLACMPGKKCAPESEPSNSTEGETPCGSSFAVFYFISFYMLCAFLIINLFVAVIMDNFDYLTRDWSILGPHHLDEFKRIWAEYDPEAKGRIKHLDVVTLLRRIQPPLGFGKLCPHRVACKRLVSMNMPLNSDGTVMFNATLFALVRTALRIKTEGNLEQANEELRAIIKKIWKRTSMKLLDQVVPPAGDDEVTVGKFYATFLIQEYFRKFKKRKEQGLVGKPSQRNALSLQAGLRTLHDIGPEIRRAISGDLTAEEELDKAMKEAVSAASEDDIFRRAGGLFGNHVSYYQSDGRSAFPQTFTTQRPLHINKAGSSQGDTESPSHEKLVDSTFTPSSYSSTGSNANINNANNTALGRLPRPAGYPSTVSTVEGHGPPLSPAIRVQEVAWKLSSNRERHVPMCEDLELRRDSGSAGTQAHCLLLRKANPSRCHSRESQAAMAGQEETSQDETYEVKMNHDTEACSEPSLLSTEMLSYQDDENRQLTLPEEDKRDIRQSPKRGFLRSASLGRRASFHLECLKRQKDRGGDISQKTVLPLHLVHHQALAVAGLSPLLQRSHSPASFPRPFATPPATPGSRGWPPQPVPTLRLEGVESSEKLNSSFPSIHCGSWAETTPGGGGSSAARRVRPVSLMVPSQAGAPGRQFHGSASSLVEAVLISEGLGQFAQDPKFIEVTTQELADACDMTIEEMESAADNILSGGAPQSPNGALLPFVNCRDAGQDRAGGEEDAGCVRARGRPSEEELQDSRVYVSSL
Cytochrome P450 3A4, sequence (P08684 whole entry): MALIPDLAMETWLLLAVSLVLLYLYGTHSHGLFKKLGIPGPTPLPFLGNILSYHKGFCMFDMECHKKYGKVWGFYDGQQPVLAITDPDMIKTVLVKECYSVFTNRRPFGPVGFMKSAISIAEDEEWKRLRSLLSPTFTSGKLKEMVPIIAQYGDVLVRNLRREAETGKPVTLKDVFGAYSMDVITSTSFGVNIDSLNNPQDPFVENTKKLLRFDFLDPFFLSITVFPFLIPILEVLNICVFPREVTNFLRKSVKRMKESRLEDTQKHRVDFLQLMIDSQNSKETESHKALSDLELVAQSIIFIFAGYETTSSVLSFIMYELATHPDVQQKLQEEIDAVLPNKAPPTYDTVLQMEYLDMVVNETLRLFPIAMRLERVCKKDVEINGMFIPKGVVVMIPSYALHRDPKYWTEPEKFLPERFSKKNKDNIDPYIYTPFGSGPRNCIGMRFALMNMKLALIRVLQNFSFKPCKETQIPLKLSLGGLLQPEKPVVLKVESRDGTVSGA

- Drug metabolism [1]: Active
- inhibition [2]: 84%
- AUC/dose [3]: 0.86 µM·kg·h/mg
- concentration at 1.5 h [4]: 20400 nM
- clearance [7]: 35 mL/min/kg
- Tmax [8]: 1.7 h
- IC50 [9]: 5.1 µM
- inhibition [10]: 43%
- concentration at 1 h [11]: 5790 nM
- concentration at 3 h [13]: 1660 nM
- concentration at 8 h [14]: 310 nM
- concentration at 3 h [15]: 9500 nM
- Emax at 10 µM [16]: 124%
- concentration at 3 h [18]: 1600 nM
- fraction unbound [19]: 0.02
- concentration at 3 h [21]: 1260 nM
Structure (SMILES): CS(=O)(=O)c1ccc(F)cc1C(=O)N1CCC(N(C2CC2)S(=O)(=O)c2cccc(C(F)(F)F)c2)CC1
- Activity [5]: 9%
- inhibition at 3 µM [6]: 34%
- Activity [12]: 35%
- Activity [17]: 49%
- Activity [20]: 66%
- inhibition at 1 µM [22]: 18%
- Activity [23]: Dose-dependent effect
- Activity [24]: Non-toxic
